Measured values as given in ChEMBL document CHEMBL1125305, “Synthesis and antitumor activity of amino derivatives of pyridine-2-carboxaldehyde thiosemicarbazone” (1992).

Key:
[1] = organism: Mus musculus; experiment: Average change in body weight from onset to termination of therapy in mice bearing the L1210 Leukemia(dose 20x2 mg/ kg ); assay type: functional
Procedure, shortened: (§1)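 Female CD2F1 mice carried implanted L1210 leukemia. Drug was given ip in suspension twice daily for 6 consecutive days, beginning 24 h after implantation, with 5–10 mice per group. The value is the average percent body-weight change from onset to termination of therapy.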

[2] = organism: Mus musculus; experiment: Average survival days at the dose 30x2 mg/ kg in mice bearing the L1210 Leukemia; assay type: functional
Procedure, shortened: (§2)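 CD2F1 female mice with implanted L1210 leukemia; each compound given ip as a suspension, twice daily for 6 consecutive days, starting 24 h after tumor implantation; 5-10 mice per group. Read-out is mean survival time, counting only mice dying before day 60. Body weight change is recorded from onset to end of therapy.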

[3] = organism: Mus musculus; experiment: Effect of compound on mice bearing the L1210 Leukemia expressed as T/C percent treated/control)-dose 20 mg/ kg; assay type: functional; settings: at 20 mg/kg
[4] = organism: Mus musculus; experiment: Average change in body weight from onset to termination of therapy in mice bearing the L1210 Leukemia(dose 15x2 mg/ kg ); assay type: functional; procedure, shortened: as §1
[5] = organism: Mus musculus; experiment: Average survival days at the dose 20x2 mg/ kg in mice bearing the L1210 Leukemia; assay type: functional; procedure, shortened: as §2
[6] = organism: Mus musculus; experiment: Average change in body weight from onset to termination of therapy in mice bearing the L1210 Leukemia(dose 30x2 mg/ kg ); assay type: functional; procedure, shortened: as §1
[7] = organism: Mus musculus; experiment: Average change in body weight from onset to termination of therapy in mice bearing the L1210 Leukemia(dose 10x2 mg/ kg ); assay type: functional; procedure, shortened: as §1
[8] = organism: Mus musculus; experiment: Effect of compound on mice bearing the L1210 Leukemia expressed as T/C percent treated/control)-dose 15x2 mg/ kg; assay type: functional
[9] = organism: Mus musculus; experiment: Average survival days at the dose 10x2 mg/ kg in mice bearing the L1210 Leukemia; assay type: functional; procedure, shortened: as §2
[10] = organism: Mus musculus; experiment: Effect of compound on mice bearing the L1210 Leukemia expressed as T/C percent treated/control)-dose 20x2 mg/ kg; assay type: functional
[11] = organism: Mus musculus; experiment: Effect of compound on mice bearing the L1210 Leukemia expressed as T/C percent treated/control)-dose 10x2 mg/ kg; assay type: functional
[12] = organism: Mus musculus; experiment: Average change in body weight from onset to termination of therapy in mice bearing the L1210 Leukemia(dose 20 mg/ kg ); assay type: functional; settings: at 20 mg/kg
Procedure, shortened: (§3)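 L1210 leukemia in CD2F1 mice. Drug was given ip as a suspension once daily for 6 consecutive days, starting 24 h after tumor implantation, with 5–10 mice per group. The value is the average body-weight change from onset to termination of therapy, in percent.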

[13] = organism: Mus musculus; experiment: Average survival days at the dose 15x2 mg/ kg in mice bearing the L1210 Leukemia; assay type: functional; procedure, shortened: as §2
[14] = organism: Mus musculus; experiment: Average survival days at the dose 20 mg/ kg in mice bearing the L1210 Leukemia
[15] = organism: Mus musculus; experiment: Effect of compound on mice bearing the L1210 Leukemia expressed as T/C percent treated/control)-dose 30x2 mg/ kg; assay type: functional
[16] = organism: Mus musculus; experiment: Average change in body weight from onset to termination of therapy in mice bearing the L1210 Leukemia(dose 10 mg/ kg ); assay type: functional; settings: at 10 mg/kg; procedure, shortened: as §3
[17] = tested on: Mus musculus; experiment: Effect of compound on mice bearing the L1210 Leukemia expressed as T/C percent treated/control)-dose 10 mg/kg; assay type: functional
[18] = organism: Mus musculus; experiment: Average survival days at the dose 40 mg/ kg in mice bearing the L1210 Leukemia; assay type: functional
[19] = organism: Mus musculus; experiment: Average change in body weight from onset to termination of therapy in mice bearing the L1210 Leukemia(dose 40 mg/ kg ); assay type: functional; settings: at 40 mg/kg; procedure, shortened: as §3
[20] = organism: Mus musculus; experiment: Effect of compound on mice bearing the L1210 Leukemia expressed as T/C percent treated/control)-dose 60 mg/ kg; assay type: functional; settings: at 60 mg/kg
[21] = organism: Mus musculus; experiment: Average change in body weight from onset to termination of therapy in mice bearing the L1210 Leukemia(dose 60 mg/ kg ); assay type: functional; settings: at 60 mg/kg; procedure, shortened: as §3
[22] = organism: Mus musculus; experiment: Average change in body weight from onset to termination of therapy in mice bearing the L1210 Leukemia(dose 40x2 mg/ kg ); assay type: functional; procedure, shortened: as §1
[23] = organism: Mus musculus; experiment: Effect of compound on mice bearing the L1210 Leukemia expressed as T/C percent treated/control)-dose 40x2 mg/ kg; assay type: functional
[24] = organism: Mus musculus; experiment: Average survival days at the dose 40x2 mg/ kg in mice bearing the L1210 Leukemia; assay type: functional; procedure, shortened: as §2
[25] = organism: Mus musculus; experiment: Average survival days at the dose 60 mg/ kg in mice bearing the L1210 Leukemia
[26] = organism: Mus musculus; experiment: Effect of compound on mice bearing the L1210 Leukemia expressed as T/C percent treated/control)-dose 40 mg/ kg; assay type: functional; settings: at 40 mg/kg

Compound	Average change in body weight [1] [%]	Average survival [2] [days]	T/C [3] [%]	Average change in body weight [4] [%]	Average survival [5] [days]	Average change in body weight [6] [%]	Average change in body weight [7] [%]	T/C [8] [%]	Average survival [9] [days]	T/C [10] [%]	T/C [11] [%]	Average change in body weight [12] [%]	Average survival [13] [days]	T/C [15] [%]	T/C [17] [%]	Average survival [18] [days]	Average change in body weight [19] [%]	also measured
N/C(S)=N/N=C/c1ccc(N)cn1	-12.3	6.9	140	-7.7	14	-16	-3.8	221	17.6	185	232	-2.8	16.8	91	–	–	–	Average survival [14]: 11 days
Cc1cc(/C=N/N=C(/N)S)ncc1NO	–	–	–	–	–	–	–	–	–	–	–	–	–	–	136	10.6	–	Average change in body weight [16]: -2.7%
Cc1cc(/C=N/N=C(/N)S)ncc1N	-12.1	14.4	138	-7.1	17.9	-12.4	1.4	276	18.6	236	245	-7	21	190	–	10.8	–	–
N/C(S)=N/N=C/c1ccc(O)cn1	–	–	–	–	–	–	–	–	–	–	–	–	–	–	133	10.4	2	–
Cc1ccnc(/C=N/N=C(/N)S)c1N	-3.8	17.6	–	–	16.9	-2.4	1.4	–	14.8	222	195	–	–	232	–	–	–	T/C [20]: 190%; Average change in body weight [21]: 2%; Average change in body weight [22]: -8.1%; T/C [23]: 255%; Average survival [24]: 19.4 days; Average survival [25]: 14.9 days
NC(=S)N/N=C/c1ncccc1N [TRIAPINE]	-12.4	7.3	–	-3.3	14.6	-12.8	-6.4	262	18.7	192	246	–	19.8	96	–	14.6	-5.9	T/C [26]: 187%
